Test results from ChEMBL document CHEMBL1135836, “Cyclodextrin-derived host molecules as reversal agents for the neuromuscular blocker rocuronium bromide: synthesis and structure-activity relationships” (J Med Chem, 2002).
Each block holds one compound with its values, some of them ahead of it.

How the values were obtained:
Assay type in all cases: functional
Mus musculus [1] = species: Mus musculus; assay: In vitro reversal activity versus ~90% block by rocuronium in isolated mouse hemidiaphragm, expressed as % of maximum reversal at a conc. of 360 uM
Cavia porcellus [2] = assay: In vivo reversal activity versus ~90% block by rocuronium in guinea pig
Procedure, shortened: (§1)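 Male Dunkin-Hartley guinea pigs (600-900 g), anaesthetized ip with pentobarbitone 10 mg/kg plus urethane 1000 mg/kg, tracheotomized and ventilated. Continuous iv rocuronium infusion (~10 nmol kg-1 min-1) was raised to a steady 85-90% block. Increasing iv doses of agent were given cumulatively. ED50 = 50% recovery versus preblock twitch, by regression. Mean ± SEM of at least two experiments, or one.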

Cavia porcellus [3] = assay: In vivo reversal activity versus ~90% block by rocuronium in guinea pig, expressed as % maximum reversal at 1018 umol/kg conc.; procedure, shortened: as §1
Mus musculus [4] = species: Mus musculus; assay: In vitro reversal activity versus ~90% block by rocuronium in isolated mouse hemidiaphragm, expressed as effective conc.
Cavia porcellus [5] = assay: In vivo reversal activity versus ~90% block by rocuronium in guinea pig, expressed as % of maximum reversal at 1.7 umol/kg conc.; procedure, shortened: as §1
Mus musculus [6] = species: Mus musculus; assay: In vitro reversal activity versus ~90% block by rocuronium in isolated mouse hemidiaphragm, expressed as % of maximum reversal at 7.2 uM conc.
Mus musculus [7] = species: Mus musculus; assay: In vitro reversal activity versus ~90% block by rocuronium in isolated mouse hemidiaphragm, expressed as % of maximum reversal at 144 uM conc.
Cavia porcellus [8] = assay: In vivo reversal activity versus ~90% block by rocuronium in guinea pig, expressed as % of maximum reversal at 47umol/kg conc.
Procedure, shortened: (§2)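 Male Dunkin-Hartley guinea pigs (600-900 g) anaesthetized ip with pentobarbitone 10 mg/kg plus urethane 1000 mg/kg, tracheotomized and artificially ventilated. Continuous iv rocuronium bromide infusion (~10 nmol kg-1 min-1) raised until steady-state twitch block of 85-90%. Increasing single iv doses of reversal agent given by a separate catheter. Max reversal is peak twitch recovery versus preblock height at highest dose tested; means ± SEM, n ≥ 2 or single experiment.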

Cavia porcellus [9] = assay: In vivo reversal activity versus ~90% block by rocuronium in guinea pig, expressed as % of maximum reversal at 33.1 umol/kg conc.; procedure, shortened: as §2
Mus musculus [10] = species: Mus musculus; assay: In vitro reversal activity versus ~90% block by rocuronium in isolated mouse hemidiaphragm, expressed as % of maximum reversal at 10.8uM conc.
Mus musculus [11] = species: Mus musculus; assay: In vitro reversal activity versus ~90% block by rocuronium in isolated mouse hemidiaphragm, expressed as % of maximum reversal at 180 uM conc.
Cavia porcellus [12] = assay: In vivo reversal activity versus ~90% block by rocuronium in guinea pig, expressed as % of maximum reversal at 8 umol/kg conc.; procedure, shortened: as §2
Mus musculus [13] = species: Mus musculus; assay: In vitro reversal activity versus ~90% block by rocuronium in isolated mouse hemidiaphragm, expressed as % of maximum reversal at 252 uM conc.
Cavia porcellus [14] = assay: In vivo reversal activity versus ~90% block by rocuronium in guinea pig, expressed as % of maximum reversal at 11 umol/kg conc.; procedure, shortened: as §1
Cavia porcellus [15] = assay: In vivo reversal activity versus ~90% block by rocuronium in guinea pig, expressed as % of maximum reversal at 1.2 umol/kg conc.; procedure, shortened: as §1
Mus musculus [16] = species: Mus musculus; assay: In vitro reversal activity versus ~90% block by rocuronium in isolated mouse hemidiaphragm, expressed as % of maximum reversal at 3.6 uM conc.
Mus musculus [17] = species: Mus musculus; assay: In vitro reversal activity versus ~90% block by rocuronium in isolated mouse hemidiaphragm, expressed as % of maximum reversal at 16.2 uM conc.
Cavia porcellus [18] = assay: In vivo reversal activity versus ~90% block by rocuronium in guinea pig, expressed as % of maximum reversal at 2.1 umol/kg conc.; procedure, shortened: as §2
Cavia porcellus [19] = assay: In vivo reversal activity versus ~90% block by rocuronium in guinea pig, expressed as % of maximum reversal at 2.8 umol/kg conc.; procedure, shortened: as §2
Felis catus [20] = assay: Percent of maximum change of decrease in HR (bpm) by vagal stimulation in anesthetized cat (dosed with standard combination of neostigmin (24.3 umol/kg) + atropine 15 umol/kg)
Felis catus [21] = assay: Percent increase in contraction of nictitating membrane in anesthetized cat (dosed with standard combination of neostigmin (24.3 umol/kg) + atropine 15 umol/kg)
Felis catus [22] = assay: Percent of maximum change of HR in anesthetized cat (dosed with standard combination of neostigmin (24.3 umol/kg) + atropine 15 umol/kg)
Felis catus [23] = assay: Percent of maximum change in BP in anesthetized cat (dosed with standard combination of neostigmin (24.3 umol/kg) + atropine 15 umol/kg)
Cavia porcellus [24] = assay: In vivo reversal activity versus ~90% block by rocuronium in guinea pig, expressed as % of maximum reversal at 9.6 […] conc.; procedure, shortened: as §2
Cavia porcellus [25] = assay: In vivo reversal activity versus ~90% block by rocuronium in guinea pig, expressed as % of maximum reversal. at a conc. of 0.08 uM
Mus musculus [26] = species: Mus musculus; assay: In vitro reversal activity versus ~90% block by rocuronium in isolated mouse hemidiaphragm, expressed as % of maximum reversal

EC50 (Mus musculus [4]): > 360 µM
Compound: OCC1O[C@@H]2O[C@@H]3C(CO)O[C@H](O[C@@H]4C(CO)O[C@H](O[C@@H]5C(CO)O[C@H](O[C@@H]6C(CO)O[C@H](O[C@@H]7C(CO)O[C@H](O[C@H]1C(O)C2O)C(O)C7O)C(O)C6O)C(O)C5O)C(O)C4O)C(O)C3O (stereo partly drawn)
Max reversal (Mus musculus [1]): 9.7%
ED50 (Cavia porcellus [2]): 1580 µmol/kg
Max reversal (Cavia porcellus [3]): 6.4%

EC50 (Mus musculus [4]): 0.36 µM
Compound: O=S(=O)([O-])CSCC1O[C@@H]2O[C@@H]3C(CSCS(=O)(=O)[O-])O[C@H](O[C@@H]4C(CSCS(=O)(=O)[O-])O[C@H](O[C@@H]5C(CSCS(=O)(=O)[O-])O[C@H](O[C@@H]6C(CSCS(=O)(=O)[O-])O[C@H](O[C@@H]7C(CSCS(=O)(=O)[O-])O[C@H](O[C@@H]8C(CSCS(=O)(=O)[O-])O[C@H](O[C@@H]9C(CSCS(=O)(=O)[O-])O[C@H](O[C@H]1C(O)C2O)C(O)C9O)C(O)C8O)C(O)C7O)C(O)C6O)C(O)C5O)C(O)C4O)C(O)C3O.[Na+].[Na+].[Na+].[Na+].[Na+].[Na+].[Na+].[Na+] (stereo partly drawn)
ED50 (Cavia porcellus [2]): 0.06 µmol/kg
Max reversal (Cavia porcellus [5]): 106.5%
Max reversal (Mus musculus [6]): 101.4%

EC50 (Mus musculus [4]): 34.6 µM
Compound: OCC1O[C@@H]2O[C@@H]3C(CO)O[C@H](O[C@@H]4C(CO)O[C@H](O[C@@H]5C(CO)O[C@H](O[C@@H]6C(CO)O[C@H](O[C@@H]7C(CO)O[C@H](O[C@@H]8C(CO)O[C@H](O[C@@H]9C(CO)O[C@H](O[C@H]1C(O)C2O)C(O)C9O)C(O)C8O)C(O)C7O)C(O)C6O)C(O)C5O)C(O)C4O)C(O)C3O (stereo partly drawn)
Max reversal (Mus musculus [7]): 94.1%
Max reversal (Cavia porcellus [8]): 104.7%
ED50 (Cavia porcellus [2]): 4 µmol/kg

EC50 (Mus musculus [4]): 5 µM
Compound: NC(=O)CCCSCC1O[C@@H]2O[C@@H]3C(CSCCCC(N)=O)O[C@H](O[C@@H]4C(CSCCCC(N)=O)O[C@H](O[C@@H]5C(CSCCCC(N)=O)O[C@H](O[C@@H]6C(CSCCCC(N)=O)O[C@H](O[C@@H]7C(CSCCCC(N)=O)O[C@H](O[C@@H]8C(CSCCCC(N)=O)O[C@H](O[C@@H]9C(CSCCCC(N)=O)O[C@H](O[C@H]1C(O)C2O)C(O)C9O)C(O)C8O)C(O)C7O)C(O)C6O)C(O)C5O)C(O)C4O)C(O)C3O (stereo partly drawn)
Max reversal (Cavia porcellus [9]): 94.2%
ED50 (Cavia porcellus [2]): 0.58 µmol/kg
Max reversal (Mus musculus [10]): 85.4%

EC50 (Mus musculus [4]): 50.3 µM
Compound: O=C([O-])c1ccc(SCC2O[C@@H]3O[C@@H]4C(CO)O[C@H](O[C@@H]5C(CO)O[C@H](O[C@@H]6C(CO)O[C@H](O[C@@H]7C(CO)O[C@H](O[C@@H]8C(CO)O[C@H](O[C@@H]9C(CO)O[C@H](O[C@@H]%10C(CO)O[C@H](O[C@H]2C(O)C3O)C(O)C%10O)C(O)C9O)C(O)C8O)C(O)C7O)C(O)C6O)C(O)C5O)C(O)C4O)cc1.[Na+] (stereo partly drawn)
Max reversal (Mus musculus [11]): 94.7%
ED50 (Cavia porcellus [2]): 0.94 µmol/kg
Max reversal (Cavia porcellus [12]): 102.4%

EC50 (Mus musculus [4]): 97.6 µM
Compound: O=C([O-])c1ccccc1SCC1O[C@@H]2O[C@@H]3C(CO)O[C@H](O[C@@H]4C(CO)O[C@H](O[C@@H]5C(CO)O[C@H](O[C@@H]6C(CO)O[C@H](O[C@@H]7C(CO)O[C@H](O[C@@H]8C(CO)O[C@H](O[C@@H]9C(CO)O[C@H](O[C@H]1C(O)C2O)C(O)C9O)C(O)C8O)C(O)C7O)C(O)C6O)C(O)C5O)C(O)C4O)C(O)C3O.[Na+] (stereo partly drawn)
ED50 (Cavia porcellus [2]): 1.3 µmol/kg
Max reversal (Mus musculus [13]): 86.3%
Max reversal (Cavia porcellus [14]): 93%

EC50 (Mus musculus [4]): 0.6 µM
Compound: OC1C(O)[C@@H]2O[C@H]3OC(CSCCCc4nn[n-]n4)[C@@H](O[C@H]4OC(CSCCCc5nn[n-]n5)[C@@H](O[C@H]5OC(CSCCCc6nn[n-]n6)[C@@H](O[C@H]6OC(CSCCCc7nn[n-]n7)[C@@H](O[C@H]7OC(CSCCCc8nn[n-]n8)[C@@H](O[C@H]8OC(CSCCCc9nn[n-]n9)[C@@H](O[C@H]9OC(CSCCCc%10nn[n-]n%10)[C@@H](O[C@H]1OC2CSCCCc1nn[n-]n1)C(O)C9O)C(O)C8O)C(O)C7O)C(O)C6O)C(O)C5O)C(O)C4O)C(O)C3O.[Na+].[Na+].[Na+].[Na+].[Na+].[Na+].[Na+].[Na+] (stereo partly drawn)
Max reversal (Cavia porcellus [15]): 109%
Max reversal (Mus musculus [16]): 89.9%
ED50 (Cavia porcellus [2]): 0.22 µmol/kg

EC50 (Mus musculus [4]): 9.1 µM
Compound: O=C(O)CCOCCSCC1O[C@@H]2O[C@@H]3C(CSCCOCCO)O[C@H](O[C@@H]4C(CSCCOCCO)O[C@H](O[C@@H]5C(CSCCOCCO)O[C@H](O[C@@H]6C(CSCCOCCO)O[C@H](O[C@@H]7C(CSCCOCCO)O[C@H](O[C@@H]8C(CSCCOCCO)O[C@H](O[C@@H]9C(CSCCOCCO)O[C@H](O[C@H]1C(O)C2O)C(O)C9O)C(O)C8O)C(O)C7O)C(O)C6O)C(O)C5O)C(O)C4O)C(O)C3O (stereo partly drawn)
Max reversal (Mus musculus [17]): 66.1%
ED50 (Cavia porcellus [2]): 0.47 µmol/kg
Max reversal (Cavia porcellus [18]): 92.2%

EC50 (Mus musculus [4]): 3 µM
Compound: O=C([O-])CCc1ccc(SCC2O[C@@H]3O[C@@H]4C(CSc5ccc(CCC(=O)[O-])cc5)O[C@H](O[C@@H]5C(CSc6ccc(CCC(=O)[O-])cc6)O[C@H](O[C@@H]6C(CSc7ccc(CCC(=O)[O-])cc7)O[C@H](O[C@@H]7C(CSc8ccc(CCC(=O)[O-])cc8)O[C@H](O[C@@H]8C(CSc9ccc(CCC(=O)[O-])cc9)O[C@H](O[C@@H]9C(CSc%10ccc(CCC(=O)[O-])cc%10)O[C@H](O[C@@H]%10C(CSc%11ccc(CCC(=O)[O-])cc%11)O[C@H](O[C@H]2C(O)C3O)C(O)C%10O)C(O)C9O)C(O)C8O)C(O)C7O)C(O)C6O)C(O)C5O)C(O)C4O)cc1.[Na+].[Na+].[Na+].[Na+].[Na+].[Na+].[Na+].[Na+] (stereo partly drawn)
ED50 (Cavia porcellus [2]): 1.01 µmol/kg
Max reversal (Cavia porcellus [19]): 94.3%
Max reversal (Mus musculus [6]): 95.4%

Compound: CN(C)C(=O)Oc1cccc([N+](C)(C)C)c1.CN1[C@@H]2CC[C@H]1C[C@H](OC(=O)C(CO)c1ccccc1)C2.[Br-] (stereo partly drawn)
Decrease (Felis catus [20]): -64.8%
Increase (Felis catus [21]): -7.2%
HR (Felis catus [22]): -7.1 beats min-1
BP (Felis catus [23]): 17.7 mmHg

EC50 (Mus musculus [4]): 6.5 µM
Compound: O=C([O-])CSCC1O[C@@H]2O[C@@H]3C(CSCC(=O)[O-])O[C@H](O[C@@H]4C(CSCC(=O)[O-])O[C@H](O[C@@H]5C(CSCC(=O)[O-])O[C@@H](O[C@@H]6C(CSCC(=O)[O-])O[C@H](O[C@@H]7C(CSCC(=O)[O-])O[C@H](O[C@@H]8C(CSCC(=O)[O-])O[C@H](O[C@H]1C(O)C2O)C(O)C8O)C(O)C7O)C(O)C6O)C(O)C5O)C(O)C4O)C(O)C3O.[Na+].[Na+].[Na+].[Na+].[Na+].[Na+].[Na+] (stereo partly drawn)
Max reversal (Mus musculus [17]): 97.3%
ED50 (Cavia porcellus [2]): 0.93 µmol/kg
Max reversal (Cavia porcellus [24]): 89.6%

Compound: CN(C)C(=O)Oc1cccc([N+](C)(C)C)c1.[Br-] [NEOSTIGMINE BROMIDE]
Max reversal (Cavia porcellus [25]): 65.3%
ED50 (Cavia porcellus [2]): 0.04 µmol/kg
Max reversal (Mus musculus [26]): 74.4%
EC50 (Mus musculus [4]): 0.9 µM
